Source: ChEMBL document CHEMBL2434876, “Design, synthesis and biological evaluation of 2-substituted quinolines as potential antileishmanial agents” (Eur J Med Chem, 2013)
Active and inactive are the calls of the source. The calls are words filed in the database; no cut-off is given here.

How the values were obtained:
[1] = Drug metabolism in mouse liver microsomes at 1 uM after 30 mins by LC-MS/MS analysis; format: ADME, Microsome; settings: read-out: Drug metabolism
Outline: (§1)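 Liver microsomes (1 mg/mL protein) in sodium phosphate buffer pH 7.4 with 5 mM NADPH, preincubated 10 min at 37°C. Test compound taken from a 200 µM acetonitrile:DMSO (96:4) stock. Samples analysed by LC/MS/MS as analyte/internal standard peak-area ratio. Percent metabolized at 30 min relative to 0 min; NADPH-free controls run in parallel.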

[2] = tested on: Leishmania donovani; test: Antileishmanial activity against Leishmania donovani MHOM/IN/80/Dd8 amastigotes infected in mouse J774A1 cells assessed as parasite growth inhibition after 72 hrs by luciferase reporter gene assay; format: functional, organism-based; settings: MHOM/IN/80/Dd8, J774.A1, 72 h
Outline: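 J774A.1 macrophages (4 x 10^3/well) in RPMI-1640 with 10% FCS for 24 h, then infected with stationary-phase luciferase-expressing promastigotes (4 x 10^4/well). Non-internalized parasites washed off after 24 h. Compounds given as 7-point serial dilution from 100 µM for 72 h at 37°C. Steady-Glo luminescence read; IC50 from four-parameter Hill fit, mean of two independent experiments.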

[3] = Cytotoxicity against African green monkey Vero cells after 72 hrs by MTT assay; format: cell-based; settings: chlorocebus sabaeus
Outline: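 Exponentially growing Vero cells (1 x 10^5/well) exposed 72 h at 37°C, 5% CO2, to 7-point threefold dilutions from 400 µM (DMSO stocks diluted in medium), with DMSO vehicle controls. MTT added for 2 h, formazan dissolved in DMSO, absorbance read at 544 nm. CC50 is the concentration halving viability versus medium-only cells; mean of two independent experiments.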

[4] = Drug metabolism in human liver microsomes at 1 uM after 30 mins by LC-MS/MS analysis; format: ADME, Microsome; settings: read-out: Drug metabolism; outline: as §1
[5] = Selectivity index, ratio of CC50 for African green monkey Vero cells to IC50 for Leishmania donovani MHOM/IN/80/Dd8 amastigotes; format: functional
Outline: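 Selectivity index is Vero CC50 divided by IC50 against intracellular L. donovani amastigotes in J774A.1 cells, each measured over 72 h.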

[6] = Drug metabolism in hamster liver microsomes at 1 uM after 30 mins by LC-MS/MS analysis; format: ADME, Microsome; settings: cricetinae, read-out: Drug metabolism; outline: as §1
[7] = tested on: Leishmania donovani; test: Antileishmanial activity against Leishmania donovani MHOM/IN/80/Dd8 amastigotes infected in golden hamster assessed as parasite growth inhibition at 50 mg/kg, po bid for 5 days measured on day 7 by Giemsa staining assay; format: functional
Outline: (§2)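 Inbred golden hamsters, 40-45 g, infected intracardially with 1 x 10^7 L. donovani amastigotes. Animals with +1 spleen biopsy grade (5-15 amastigotes/100 nuclei) were randomized, 5-6 per group. Dosing in distilled water/PBS began 48 h after biopsy and ran 5 consecutive days. Post-treatment spleen biopsy on day 7, Giemsa count; percent inhibition corrected for initial count and untreated-control increase.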

[8] = tested on: Leishmania donovani; test: Antileishmanial activity against Leishmania donovani MHOM/IN/80/Dd8 amastigotes infected in golden hamster assessed as parasite growth inhibition at 50 mg/kg, ip qd for 5 days measured on day 7 by Giemsa staining assay; format: functional; outline: as §2
[9] = Solubility of the compound; format: physicochemical
[10] = tested on: Leishmania donovani; test: Antileishmanial activity against Leishmania donovani MHOM/IN/80/Dd8 amastigotes infected in golden hamster assessed as parasite growth inhibition at 30 mg/kg, po qd for 5 days measured on day 7 by Giemsa staining assay; format: functional; settings: read-out: GI; outline: as §2

Row | SMILES | metabolised at 0.5 h, 1 µM [1] | IC50 [2] | CC50 at 72 h [3] | metabolised at 0.5 h, 1 µM [4] | Ratio CC50/IC50 [5] | metabolised at 0.5 h, 1 µM [6] | growth inhibition (GI) [7] | growth inhibition (GI) [8] | solubility [9] | inhibition in vivo at 30 mg/kg [10] | inhibition in vivo at 50 mg/kg ([7]; read-out: GI)
1 | OC/C=C/c1cc(N2CCOCC2)c2cc(Cl)ccc2n1 | 56% | 4.4 µM | 46.9 µM | 43% | 10.65 | 88% |  |  |  |  | 
2 | OC/C=C/c1cc(-c2cccc(F)c2)c2cc(Cl)c(F)cc2n1 | 40% | 1.79 µM | 21.6 µM | 25% | 12.08 | 59% |  |  |  |  | 
3 | OC/C=C/c1ccc2cc(Cl)ccc2n1 | 100% | 0.86 µM | 28.9 µM | 87% | 33.59 |  |  |  |  |  | 
4 | N#C/C=C/c1ccc2ccccc2n1 | 100% | 28.6 µM | 155 µM | 100% | 5.41 |  |  |  |  |  | 
5 | OC/C=C/c1ccc2cc(Cl)c(F)cc2n1 | 60% | 14.3 µM | 79.6 µM | 50% | 5.54 |  |  |  |  |  | 
6 | COc1ccc(-c2cc(/C=C/CO)nc3cc(F)c(Cl)cc23)cc1 | 30% | 1.2 µM | 26.8 µM | 14% | 22.26 | 23% | inactive |  |  |  | 
7 | COc1ccc2nc(/C=C/CO)ccc2c1 |  | 32.4 µM | 45.9 µM |  | 1.42 |  |  |  |  |  | 
8 | CN(C)c1cc(/C=C/CO)nc2cc(F)c(Cl)cc12 |  | 23 µM | 41.6 µM |  | 1.8 |  |  |  |  |  | 
9 | CCCc1ccc2ccccc2n1 | 100% | > 100 µM | 126 µM | 98% | <1.25 |  |  |  |  |  | 
10 | OCC#Cc1ccc2ccccc2n1 | 99% | 10.7 µM | 26.2 µM | 22% | 2.45 |  |  |  |  |  | 
11 | OC/C=C/c1cc(N2CCCCC2)c2cc(Cl)c(F)cc2n1 | 81% | 2.84 µM | 22.3 µM | 39% | 7.86 | 100% |  |  |  |  | 
12 | NC(=O)/C=C/c1ccc2ccccc2n1 | 97% | 20.4 µM | 76.3 µM | 44% | 3.74 |  |  |  |  |  | 
13 | COc1cc2nc(/C=C/CO)cc(N3CCOCC3)c2cc1Cl | 44% | 3.72 µM | 51.8 µM | 31% | 13.92 | 86% |  |  |  |  | 
14 | O=C(O)/C=C/c1ccc2ccccc2n1 |  | 50.2 µM | > 400 µM |  | >7.96 |  |  |  |  |  | 
15 | COc1ccc(-c2cc(/C=C/CO)nc3ccc(Cl)cc23)cc1 | 34% | 0.22 µM | 37.1 µM | 8% | 168.72 |  |  |  |  |  | 
16 | OC/C=C/c1ccc2ccccc2n1 | 100% | 10 µM | 31.9 µM | 96% | 3.17 |  |  | inactive |  |  | 
17 | OC/C=C/c1cc(-c2ccc(F)cc2)c2cc(Cl)ccc2n1 | 83% | 1.57 µM | 32.5 µM | 25% | 20.71 |  |  |  |  |  | 
18 | FC/C=C/c1ccc2ccccc2n1 | 100% | 6.68 µM | 38.6 µM | 100% | 5.77 |  |  |  | > 1000 µg/mL |  | 
19 | OC/C=C/c1ccc2cc(F)ccc2n1 | 100% | 17.9 µM | 51.2 µM | 76% | 2.86 |  |  |  |  |  | 
20 | OC/C=C/c1ccc2c(F)c(Cl)ccc2n1 |  | 4.1 µM | 19.5 µM |  | 4.76 |  |  |  |  |  | 
21 | OC/C=C/c1cc(Oc2ccc(F)cc2)c2cc(Cl)ccc2n1 | 33% | 1.96 µM | 35.4 µM | 27% | 18.07 | 94% |  |  |  |  | 
22 | CCCCCCCCCCCCCCCCOP(=O)([O-])OCC[N+](C)(C)C [MILTEFOSINE] |  |  | 52.7 µM |  | 6.27 |  |  |  |  | 96.5% | 
23 | OC/C=C/c1cc(N2CCOCC2)c2cc(Cl)c(F)cc2n1 |  |  |  |  |  |  |  |  |  |  | 84.3%
24 | OC/C=C/c1cc(-c2ccc(F)cc2)c2cc(Cl)c(F)cc2n1 | 51% | 1.43 µM | 24.6 µM | 25% |  | 53% |  |  |  |  | 
25 | CC1CN(c2cc(/C=C/CO)nc3cc(F)c(Cl)cc23)CC(C)O1 (configuration not stated) | 50% | 4.75 µM | 41.3 µM | 17% | 8.97 | 99% |  |  |  |  | 
26 | CN1CCN(c2cc(/C=C/CO)nc3cc(F)c(Cl)cc23)CC1 | 27% | 5.88 µM | 44.6 µM | 27% | 7.58 | 89% |  |  |  |  | 
